According to ChEMBL document CHEMBL2311458, “A facile synthesis, antibacterial activity of pulvinone and its derivatives” (2013):
In brackets after ≈: the same amount, converted by molar mass. Activity calls are given as the source filed them. The rule behind the calls is not given here.

Legend:
Assay type in all cases: functional
Staphylococcus aureus [1] = assay: Antibacterial activity against Staphylococcus aureus assessed as growth inhibition measured at 50 ug/ml after 24 hrs by broth microdilution method
Escherichia coli [2] = assay: Antibacterial activity against Escherichia coli assessed as growth inhibition measured after 24 hrs by broth microdilution method
Summary of the method: (§1)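 Broth microdilution per NCCLS. Bacteria were grown in Luria broth to exponential phase. Compounds were dissolved in DMSO (stock 5120 μg/ml), diluted in test medium and tested at two-fold dilutions from 1 to 128 μg/ml. MIC50 is the lowest concentration reducing OD to half that of the untreated control.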

Acinetobacter baumannii [3] = assay: Antibacterial activity against Acinetobacter baumannii assessed as growth inhibition measured at 50 ug/ml after 24 hrs by broth microdilution method
Pseudomonas aeruginosa [4] = assay: Antibacterial activity against Pseudomonas aeruginosa assessed as growth inhibition measured at 50 ug/ml after 24 hrs by broth microdilution method
Escherichia coli [5] = assay: Antibacterial activity against Escherichia coli assessed as growth inhibition measured at 50 ug/ml after 24 hrs by broth microdilution method
[6] = system: Stenotrophomonas maltophilia; assay: Antibacterial activity against Stenotrophomonas maltophilia assessed as growth inhibition measured at 50 ug/ml after 24 hrs by broth microdilution method
[7] = system: Stenotrophomonas maltophilia; assay: Antibacterial activity against Stenotrophomonas maltophilia assessed as growth inhibition measured after 24 hrs by broth microdilution method; summary of the method: as §1
Pseudomonas aeruginosa [8] = assay: Antibacterial activity against Pseudomonas aeruginosa assessed as growth inhibition measured after 24 hrs by broth microdilution method; summary of the method: as §1
Acinetobacter baumannii [9] = assay: Antibacterial activity against Acinetobacter baumannii assessed as growth inhibition measured after 24 hrs by broth microdilution method; summary of the method: as §1
Staphylococcus aureus [10] = assay: Antibacterial activity against Staphylococcus aureus assessed as growth inhibition measured after 24 hrs by broth microdilution method; summary of the method: as §1

SMILES	MIC50 (Escherichia coli [2]) [µg/mL]	MIC50 [7] [µg/mL]	MIC50 (Pseudomonas aeruginosa [8]) [µg/mL]	MIC50 (Acinetobacter baumannii [9]) [µg/mL]	MIC50 (Staphylococcus aureus [10]) [µg/mL]	inhibition (Staphylococcus aureus [1])	inhibition at 50 µg/mL (Acinetobacter baumannii [3]) [%]	inhibition at 50 µg/mL (Pseudomonas aeruginosa [4]) [%]	inhibition at 50 µg/mL (Escherichia coli [5]) [%]	inhibition at 50 µg/mL [6] [%]	inhibition at 50 µg/mL (Staphylococcus aureus [1]) [%]
COC1=C(c2ccc(F)cc2)C(=O)OC1C(O)c1ccc(N2CCOCC2)c(F)c1 (centres undefined)	> 50	–	–	–	–	inactive	22.8	35.2	42	31.9	–
COC1=C(c2ccc(F)cc2)C(=O)O/C1=C\c1ccc(N2CCOCC2)c(F)c1	> 50	20.6 (≈ 51.7 µM)	–	–	–	inactive	20.1	23.4	37.6	59.4	–
O=C1O/C(=C\c2ccc(N3CCOCC3)c(F)c2)C(O)=C1c1ccc(F)cc1	15.6 (≈ 40.5 µM)	–	–	–	–	inactive	15.6	23.2	56.8	27.8	–
COC1=C(c2ccc(Cl)cc2)C(=O)OC1C(O)c1ccc(N2CCOCC2)c(F)c1 (centres undefined)	30.3 (≈ 69.7 µM)	–	–	–	–	inactive	22.1	31.7	61.8	–	–
COC1=C(c2ccc(Cl)cc2)C(=O)O/C1=C\c1ccc(N2CCOCC2)c(F)c1	7.4 (≈ 17.8 µM)	–	–	–	–	inactive	–	45.3	70.7	–	–
COC1=C(c2ccccc2)C(=O)OC1C(O)c1ccc(N2CCOCC2)c(F)c1 (centres undefined)	36.5 (≈ 91.3 µM)	–	–	–	–	inactive	29.2	34.8	52.4	17.1	–
COC1=C(c2ccccc2)C(=O)O/C1=C\c1ccc(N2CCOCC2)c(F)c1	> 50	–	–	–	–	inactive	10	17.6	45.4	–	–

These reach a lower MIC50 (Escherichia coli [2]). Values come first.

MIC50 (Escherichia coli [2]) [µg/mL]	MIC50 [7] [µg/mL]	MIC50 (Pseudomonas aeruginosa [8]) [µg/mL]	MIC50 (Acinetobacter baumannii [9]) [µg/mL]	MIC50 (Staphylococcus aureus [10]) [µg/mL]	SMILES	inhibition (Staphylococcus aureus [1])	inhibition at 50 µg/mL (Acinetobacter baumannii [3]) [%]	inhibition at 50 µg/mL (Pseudomonas aeruginosa [4]) [%]	inhibition at 50 µg/mL (Escherichia coli [5]) [%]	inhibition at 50 µg/mL [6] [%]	inhibition at 50 µg/mL (Staphylococcus aureus [1]) [%]
5.86 (≈ 19.8 µM)	–	–	–	–	COC1=C(c2ccccc2)C(=O)OC1C(O)c1ccccc1 (centres undefined)	inactive	25.9	53.2	61.7	18	–
1.38 (≈ 5.22 µM)	12.8 (≈ 48.4 µM)	> 50	> 50	–	O=C1O/C(=C\c2ccccc2)C(O)=C1c1ccccc1 [PULVINONE]	–	–	–	–	–	59.2
1.01 (≈ 2.11 µM)	11.8 (≈ 24.8 µM)	–	–	–	COC1=C(c2ccc(Br)cc2)C(=O)OC1C(O)c1ccc(N2CCOCC2)c(F)c1 (centres undefined)	inactive	32.9	35.6	45.5	–	–
< 0.25	< 0.25	< 0.25	< 0.25	< 0.25	C[C@H]1COc2c(N3CCN(C)CC3)c(F)cc3c(=O)c(C(=O)O)cn1c23.C[C@H]1COc2c(N3CCN(C)CC3)c(F)cc3c(=O)c(C(=O)O)cn1c23.O [LEVOFLOXACIN]	–	–	–	–	–	–
3.67 (≈ 8.88 µM)	–	–	–	–	COC1=C(c2ccc(C)cc2)C(=O)OC1C(O)c1ccc(N2CCOCC2)c(F)c1 (centres undefined)	inactive	4.9	31.8	58.3	1.1	–
4.09 (≈ 9.8 µM)	–	–	–	–	COC1=C(c2cccc(F)c2)C(=O)OC1C(O)c1ccc(N2CCOCC2)c(F)c1 (centres undefined)	inactive	30.9	38.2	72	41.5	–
3.91 (≈ 14 µM)	–	–	–	–	COC1=C(c2ccccc2)C(=O)O/C1=C\c1ccccc1	inactive	18.2	45.4	60.2	19.7	–
